Data published in ChEMBL document CHEMBL5058577, “EUbOPEN Chemogenomics Library 2 (Multiplex)” (2022).

System: U2OS
Assay: Multiplex assay against U2OS
Type: toxicity, cell-based
Conditions: human
Outline: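 At seeding, live cells were stained with Hoechst33342, BioTracker Green Microtubule Cytoskeleton Dye, MitoTracker Red and Annexin V Alexa Fluor 680. After compound addition they were imaged on a CQ1 microscope at 37°C and 5% CO2, and CellPathfinder machine-learning gating sorted them into Hoechst high-intensity objects or normal cells, with normal cells further split into healthy, pyknosed or fragmented nuclei and pyknosed cells into mitotic or apoptotic. Tubulin, mitochondrial-mass and membrane-permeability phenotypes are given as per cents of cells with healthy nuclei.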

[1] = 12 h, 1 µM, compound concentration 1 uM, replicate 1
[2] = 12 h, 1 µM, compound concentration 1 uM, replicate 2
[3] = 12 h, 10 µM, compound concentration 10 uM, replicate 1
[4] = 12 h, 10 µM, compound concentration 10 uM, replicate 2
[5] = 24 h, 1 µM, compound concentration 1 uM, replicate 1
[6] = 24 h, 1 µM, compound concentration 1 uM, replicate 2
[7] = 24 h, 10 µM, compound concentration 10 uM, replicate 1
[8] = 24 h, 10 µM, compound concentration 10 uM, replicate 2
[9] = 48 h, 1 µM, compound concentration 1 uM, replicate 1
[10] = 48 h, 1 µM, compound concentration 1 uM, replicate 2
[11] = 48 h, 10 µM, compound concentration 10 uM, replicate 1
[12] = 48 h, 10 µM, compound concentration 10 uM, replicate 2

## CCCC(CCC)C(=O)O [VALPROIC ACID]
[1]
  Population Apoptotic (%): 72%
  Population Fragmented Nuclei (%): 28%
  Population Healthy Nuclei (%): 63%
  Population Hoechst High Intensity Objects (%): 6%
  Population Membrane Permeable-Phenotype (%): 9%
  Population Mitochondria Different-Phenotype (%): 7%
  Population Mitotic Cells (%): 27%
  Population Normal (%): 93%
  Population Pyknosed Nuclei (%): 8%
  Population Tubulin-Different-Phenotype (%): 8%
[2]
  Population Apoptotic (%): 66%
  Population Fragmented Nuclei (%): 14%
  Population Healthy Nuclei (%): 77%
  Population Hoechst High Intensity Objects (%): 2%
  Population Membrane Permeable-Phenotype (%): 8%
  Population Mitochondria Different-Phenotype (%): 3%
  Population Mitotic Cells (%): 33%
  Population Normal (%): 97%
  Population Tubulin-Different-Phenotype (%): 6%
[3]
  Population Apoptotic (%): 77%
  Population Fragmented Nuclei (%): 30%
  Population Healthy Nuclei (%): 66%
  Population Hoechst High Intensity Objects (%): 4%
  Population Membrane Permeable-Phenotype (%): 6%
  Population Mitochondria Different-Phenotype (%): 3%
  Population Mitotic Cells (%): 22%
  Population Normal (%): 95%
  Population Pyknosed Nuclei (%): 3%
  Population Tubulin-Different-Phenotype (%): 4%
[4]
  Population Apoptotic (%): 85%
  Population Fragmented Nuclei (%): 21%
  Population Healthy Nuclei (%): 70%
  Population Hoechst High Intensity Objects (%): 0%
  Population Membrane Permeable-Phenotype (%): 4%
  Population Mitochondria Different-Phenotype (%): 4%
  Population Mitotic Cells (%): 14%
  Population Normal (%): 100%
  Population Pyknosed Nuclei (%): 7%
[5]
  Population Apoptotic (%): 84%
  Population Fragmented Nuclei (%): 24%
  Population Healthy Nuclei (%): 66%
  Population Hoechst High Intensity Objects (%): 6%
  Population Membrane Permeable-Phenotype (%): 9%
  Population Mitochondria Different-Phenotype (%): 6%
  Population Mitotic Cells (%): 16%
  Population Normal (%): 93%
  Population Pyknosed Nuclei (%): 8%
  Population Tubulin-Different-Phenotype (%): 9%
[6]
  Population Apoptotic (%): 100%
  Population Fragmented Nuclei (%): 17%
  Population Healthy Nuclei (%): 74%
  Population Hoechst High Intensity Objects (%): 3%
  Population Mitochondria Different-Phenotype (%): 2%
  Population Mitotic Cells (%): 0%
  Population Normal (%): 96%
  Population Tubulin-Different-Phenotype (%): 7%
[7]
  Population Apoptotic (%): 83%
  Population Fragmented Nuclei (%): 25%
  Population Healthy Nuclei (%): 71%
  Population Hoechst High Intensity Objects (%): 2%
  Population Membrane Permeable-Phenotype (%): 4%
  Population Mitochondria Different-Phenotype (%): 3%
  Population Mitotic Cells (%): 16%
  Population Normal (%): 97%
  Population Pyknosed Nuclei (%): 3%
  Population Tubulin-Different-Phenotype (%): 3%
[8]
  Population Apoptotic (%): 100%
  Population Fragmented Nuclei (%): 17%
  Population Healthy Nuclei (%): 78%
  Population Hoechst High Intensity Objects (%): 0%
  Population Membrane Permeable-Phenotype (%): 8%
  Population Mitochondria Different-Phenotype (%): 4%
  Population Mitotic Cells (%): 0%
  Population Normal (%): 100%
  Population Pyknosed Nuclei (%): 4%
  Population Tubulin-Different-Phenotype (%): 5%
[9]
  Population Apoptotic (%): 76%
  Population Fragmented Nuclei (%): 20%
  Population Healthy Nuclei (%): 69%
  Population Hoechst High Intensity Objects (%): 3%
  Population Membrane Permeable-Phenotype (%): 7%
  Population Mitochondria Different-Phenotype (%): 5%
  Population Mitotic Cells (%): 23%
  Population Normal (%): 96%
  Population Pyknosed Nuclei (%): 9%
  Population Tubulin-Different-Phenotype (%): 5%
[10]
  Population Apoptotic (%): 91%
  Population Fragmented Nuclei (%): 16%
  Population Healthy Nuclei (%): 72%
  Population Membrane Permeable-Phenotype (%): 8%
  Population Mitotic Cells (%): 8%
  Population Pyknosed Nuclei (%): 11%
  Population Tubulin-Different-Phenotype (%): 6%
[11]
  Population Apoptotic (%): 91%
  Population Fragmented Nuclei (%): 20%
  Population Healthy Nuclei (%): 71%
  Population Hoechst High Intensity Objects (%): 2%
  Population Membrane Permeable-Phenotype (%): 3%
  Population Mitochondria Different-Phenotype (%): 2%
  Population Mitotic Cells (%): 8%
  Population Normal (%): 97%
  Population Pyknosed Nuclei (%): 7%
  Population Tubulin-Different-Phenotype (%): 1%
[12]
  Population Apoptotic (%): 93%
  Population Hoechst High Intensity Objects (%): 1%
  Population Membrane Permeable-Phenotype (%): 9%
  Population Mitotic Cells (%): 6%
  Population Normal (%): 98%
  Population Tubulin-Different-Phenotype (%): 4%
